Source: ChEMBL document CHEMBL5724801, “EUbOPEN Chemogenomics Library - Multiplex” (2024)
Where “and” joins values, the source holds several entries; their conditions need not be identical. Equal values may be shown once.

Test system: U2OS
Assay: Multiplex assay against U2OS
Type: toxicity, cell-based
Settings: human
Procedure, shortened: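 Cells were classed with CellPathfinder machine-learning gating, first as Hoechst high-intensity objects or normal cells, then (normal cells) as healthy, pyknosed or fragmented nuclei, and finally (pyknosed cells) as mitotic or apoptotic. Staining of live cells at seeding used Hoechst33342, BioTracker Green Microtubule Cytoskeleton Dye, MitoTracker Red and Annexin V Alexa Fluor 680, with imaging on a CQ1 microscope at 37°C and 5% CO2 after compound addition. Tubulin, mitochondrial-mass and membrane-permeability phenotypes are per cents of healthy-nucleus cells.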

[1] = 12 h, 1 µM, compound concentration 1 uM
[2] = 12 h, 10 µM, compound concentration 10 uM
[3] = 24 h, 1 µM, compound concentration 1 uM
[4] = 24 h, 10 µM, compound concentration 10 uM
[5] = 48 h, 1 µM, compound concentration 1 uM
[6] = 48 h, 10 µM, compound concentration 10 uM

With `Cc1cc(O)c(-c2ccc([C@@H](C)CN(C)C)cc2)c2c1[nH]c(=O)c1sccc12` the “Population Apoptotic (%)” value [1] was 70% [middle of 4 runs], the “Population Healthy Nuclei (%)” value [1] was 48% and 63% and 56.09% and 62.5% and the “Population Hoechst High Intensity Objects (%)” value [1] was 4% and 2% and 0.32% and 0%. For the same compound, the “Population Normal (%)” value [1] was 95% and 97% and 99.68% and 100%, the “Population Tubulin-Different-Phenotype (%)” value [1] was 12% and 14% and 4% and 6.67% and the “Population Apoptotic (%)” value [2] was 64% and 69% and 40.85% and 42.19%. For the same compound, the “Population Healthy Nuclei (%)” value [2] was 50% and 56% and 56.98% and 52.11%, the “Population Hoechst High Intensity Objects (%)” value [2] was 4% and 8% and 0% and the “Population Mitotic Cells (%)” value [2] was 35% and 30% and 59.15% and 57.81%. For the same compound, the “Population Normal (%)” value [2] was 95% and 91% and 100%, the “Population Pyknosed Nuclei (%)” value [2] was 41.28% [middle of 4 runs] and the “Population Tubulin-Different-Phenotype (%)” value [2] was 72% and 45% and 70.41% and 64.86%. The “Population Apoptotic (%)” value [3] was 92% [middle of 4 runs], the “Population Healthy Nuclei (%)” value [3] was 34% [middle of 4 runs] and the “Population Hoechst High Intensity Objects (%)” value [3] was 8% and 6% and 0.34% and 0%. For the same compound, the “Population Normal (%)” value [3] was 91% and 93% and 99.66% and 100%, the “Population Tubulin-Different-Phenotype (%)” value [3] was 19% and 12% and 11.11% and 17.07% and the “Population Apoptotic (%)” value [4] was 81% and 82% and 58.37% and 68.63%. The “Population Healthy Nuclei (%)” value [4] was 31% [middle of 4 runs], the “Population Hoechst High Intensity Objects (%)” value [4] was 9% [middle of 4 runs] and the “Population Membrane Permeable-Phenotype (%)” value [4] was 16% [middle of 4 runs]. The “Population Mitochondria Different-Phenotype (%)” value [4] was 70% [middle of 4 runs], the “Population Mitotic Cells (%)” value [4] was 31.37% [middle of 4 runs] and the “Population Normal (%)” value [4] was 90% and 87% and 99.35% and 100%. For the same compound, the “Population Pyknosed Nuclei (%)” value [4] was 67.86% [middle of 4 runs], the “Population Tubulin-Different-Phenotype (%)” value [4] was 64.47% [middle of 4 runs] and the “Total Cell Count” value [4] was 210 [middle of 4 runs]. For the same compound, the “Population Apoptotic (%)” value [5] was 96% and 100% and 72.95% and 83.47%, the “Population Healthy Nuclei (%)” value [5] was 18% [middle of 4 runs] and the “Population Normal (%)” value [5] was 82% and 84% and 99.63% and 98.84%. For the same compound, the “Population Tubulin-Different-Phenotype (%)” value [5] was 25% and 50% and 28.57%, the “Total Cell Count” value [5] was 250 [middle of 4 runs] and the “Population Apoptotic (%)” value [6] was 96% and 100% and 80.93% and 86.67%. The “Population Healthy Nuclei (%)” value [6] was 17% and 13% and 14.23% and 9.84%, the “Population Mitochondria Different-Phenotype (%)” value [6] was 45% and 50% and 33.33% and the “Population Mitotic Cells (%)” value [6] was 13.33% [middle of 4 runs]. For the same compound, the “Population Normal (%)” value [6] was 79% and 84% and 98.92% and 99.19%, the “Population Pyknosed Nuclei (%)” value [6] was 31% and 78.47% and 86.07% and the “Population Tubulin-Different-Phenotype (%)” value [6] was 64% [middle of 4 runs]. For the same compound, the “Total Cell Count” value [6] was 220 [middle of 4 runs].

With `CCn1c(-c2nc3cc(C(=O)N4CCCC(N)C4)ccc3n2C)cc2ccccc21.Cl` (stereo unspecified) the “Population Healthy Nuclei (%)” value [1] was 67% and 77% and 89.25% and 83.07%, the “Population Hoechst High Intensity Objects (%)” value [1] was 0% and 5% and the “Population Membrane Permeable-Phenotype (%)” value [1] was 4% [middle of 4 runs]. The “Population Normal (%)” value [1] was 99% and 94% and 100%, the “Population Tubulin-Different-Phenotype (%)” value [1] was 2.36% [middle of 4 runs] and the “Population Apoptotic (%)” value [2] was 48% [middle of 4 runs]. The “Population Healthy Nuclei (%)” value [2] was 56% and 60% and 74.57% and 67.27%, the “Population Hoechst High Intensity Objects (%)” value [2] was 2% and 1% and 0% and the “Population Mitotic Cells (%)” value [2] was 51% and 45% and 65.85% and 73.91%. The “Population Normal (%)” value [2] was 97% and 98% and 100%, the “Population Pyknosed Nuclei (%)” value [2] was 19% and 18% and 23.43% and 27.88% and the “Population Tubulin-Different-Phenotype (%)” value [2] was 27% and 48% and 33.72% and 25.23%. For the same compound, the “Total Cell Count” value [2] was 277 [middle of 4 runs], the “Population Apoptotic (%)” value [3] was 66% [middle of 4 runs] and the “Population Healthy Nuclei (%)” value [3] was 68% and 92.18% and 84.19%. The “Population Hoechst High Intensity Objects (%)” value [3] was 1% and 3% and 0.17% and 0%, the “Population Normal (%)” value [3] was 98% and 96% and 99.83% and 100% and the “Population Pyknosed Nuclei (%)” value [3] was 9% and 5% and 6.49% and 13.68%. The “Population Apoptotic (%)” value [4] was 62% and 73% and 40% and 53.33%, the “Population Healthy Nuclei (%)” value [4] was 54% and 64% and 74.61% and 71.91% and the “Population Hoechst High Intensity Objects (%)” value [4] was 2% and 3% and 0%. For the same compound, the “Population Mitotic Cells (%)” value [4] was 46.67% [middle of 4 runs], the “Population Normal (%)” value [4] was 97% and 96% and 100% and the “Population Pyknosed Nuclei (%)” value [4] was 17% and 16% and 21.16% and 25.28%. For the same compound, the “Population Tubulin-Different-Phenotype (%)” value [4] was 15.62% [middle of 4 runs], the “Population Apoptotic (%)” value [5] was 75% and 70% and 44% and 47.83% and the “Population Healthy Nuclei (%)” value [5] was 76% and 70% and 90.93% and 86.01%. The “Population Hoechst High Intensity Objects (%)” value [5] was 2% and 4% and 0%, the “Population Membrane Permeable-Phenotype (%)” value [5] was 8% and 10% and 1.19% and 2.66% and the “Population Mitochondria Different-Phenotype (%)” value [5] was 3% and 9% and 0.33% and 7.4%. For the same compound, the “Population Mitotic Cells (%)” value [5] was 52.17% [middle of 4 runs], the “Population Normal (%)” value [5] was 97% and 95% and 100% and the “Population Pyknosed Nuclei (%)” value [5] was 6% and 7% and 7.4% and 11.7%. The “Population Tubulin-Different-Phenotype (%)” value [5] was 5% and 8% and 1.41% and 1.78%, the “Population Apoptotic (%)” value [6] was 78% and 77% and 57.94% and 60% and the “Population Healthy Nuclei (%)” value [6] was 53% and 64% and 76.68% and 73.28%. The “Population Hoechst High Intensity Objects (%)” value [6] was 5% and 6% and 0% and 0.4%, the “Population Mitotic Cells (%)” value [6] was 40% [middle of 4 runs] and the “Population Normal (%)” value [6] was 94% and 93% and 100% and 99.6%. For the same compound, the “Population Pyknosed Nuclei (%)” value [6] was 19% and 16% and 18.03% and 22.27% and the “Population Tubulin-Different-Phenotype (%)” value [6] was 14.92% [middle of 4 runs].
